The source of these data is ChEMBL document CHEMBL1629540 (J Med Chem, 2010).

A value given as a limit tells only on which side of the number the result lay.

In experiment [1] the target is T1, Glutamate receptor 3 (Rattus norvegicus, UniProt P19492). Description: Displacement of [3H[AMPA from rat recombinant GluA3o expressed in […] cells. Type of experiment: cell-based. Summed up:
(§1)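 Competition binding to membranes from Sf9 cells infected with recombinant baculovirus encoding rat flop GluA subunits. Radioligand 2-5 nM (RS)-[3H]AMPA, 12-16 ligand concentrations. At least three experiments, each in triplicate, reported as Ki mean ± SEM.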
(In general: Displacement assays read how much labelled ligand stays bound in the presence of the test substance.)

A further experiment has as its target Glutamate NMDA receptor. Kind of experiment: Displacement of [3H]CGP39653 from NMDA receptor in rat brain membrane. Type of experiment: cell membranes.
Experiment [2] deals with T2, Glutamate receptor 4 (Rattus norvegicus, UniProt P19493). Description: Displacement of [3H[AMPA from rat recombinant GluA4o expressed in […] cells. It is filed as cell-based. Summed up:
as §1

Experiment [3] is described as follows: Displacement of [3H]KA from kainate receptor in rat brain membrane. Type of experiment: cell membranes. Summed up:
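Rat cortical synaptosomal membranes, competition with 5 nM [3H]KA (58.0 Ci/mmol). IC50 given as the antilog of the mean log value from three individual experiments.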

Experiment [4] deals with T3, Glutamate receptor 1 (Rattus norvegicus, UniProt P19490). Description: Displacement of [3H[AMPA from rat recombinant GluA1o expressed in […] cells. It is filed as cell-based. In a few lines:
as §1

The target in experiment [5] is Glutamate receptor ionotropic, kainate 1 (Rattus norvegicus, UniProt P22756). Description: Displacement of [3H[SYM2081 from rat recombinant GluK1(Q)1b expressed in […] cells. It is filed as cell-based.
Chain of Glutamate receptor ionotropic, kainate 1 (P22756 whole entry): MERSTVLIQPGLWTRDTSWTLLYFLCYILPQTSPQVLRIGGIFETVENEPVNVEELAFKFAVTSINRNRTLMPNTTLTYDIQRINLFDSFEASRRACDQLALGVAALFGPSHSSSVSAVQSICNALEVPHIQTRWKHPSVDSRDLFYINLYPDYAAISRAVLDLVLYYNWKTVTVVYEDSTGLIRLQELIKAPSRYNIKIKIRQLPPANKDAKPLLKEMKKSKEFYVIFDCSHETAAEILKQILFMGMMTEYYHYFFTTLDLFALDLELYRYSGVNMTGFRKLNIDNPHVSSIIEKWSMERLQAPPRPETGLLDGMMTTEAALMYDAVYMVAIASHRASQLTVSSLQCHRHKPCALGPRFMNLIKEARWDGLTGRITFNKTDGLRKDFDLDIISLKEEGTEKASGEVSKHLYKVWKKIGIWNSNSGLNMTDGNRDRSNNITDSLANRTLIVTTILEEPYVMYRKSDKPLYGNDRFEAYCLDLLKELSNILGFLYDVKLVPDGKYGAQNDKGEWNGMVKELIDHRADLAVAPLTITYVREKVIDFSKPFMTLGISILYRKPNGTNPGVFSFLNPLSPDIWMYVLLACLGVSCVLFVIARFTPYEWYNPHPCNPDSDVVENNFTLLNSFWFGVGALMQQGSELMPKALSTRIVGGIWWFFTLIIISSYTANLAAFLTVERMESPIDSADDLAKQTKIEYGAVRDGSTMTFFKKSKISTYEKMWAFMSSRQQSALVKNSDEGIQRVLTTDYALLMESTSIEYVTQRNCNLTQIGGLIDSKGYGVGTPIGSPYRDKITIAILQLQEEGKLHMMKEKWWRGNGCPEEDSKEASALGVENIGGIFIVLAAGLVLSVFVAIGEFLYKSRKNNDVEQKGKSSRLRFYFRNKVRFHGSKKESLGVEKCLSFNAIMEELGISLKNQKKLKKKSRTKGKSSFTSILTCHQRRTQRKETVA
A short description of experiment [6]: Displacement of [3H]AMPA from AMPA receptor in rat brain membrane. It is filed as cell membranes. In a few lines:
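Rat cortical synaptosomal membranes, competition with 5 nM [3H]AMPA (55.5 Ci/mmol). IC50 given as the antilog of the mean log value from three individual experiments.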

Experiment [7] deals with Glutamate receptor ionotropic, kainate 2 (Rattus norvegicus, UniProt P42260). Description: Displacement of [3H[SYM2081 from rat recombinant GluK2(VCR)a expressed in […] cells. It is filed as cell-based. In a few lines: (§2)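 Competition binding to membranes from Sf9 cells infected with recombinant baculovirus encoding rat GluK subunits. Radioligand 1-5 nM [3H]SYM2081 (47.9 Ci/mmol), 12-16 ligand concentrations. At least three experiments, each in triplicate, reported as Ki mean ± SEM.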

Experiment [8] deals with T4, Glutamate receptor 2 (Rattus norvegicus, UniProt P19491). Kind of experiment: Agonist activity at rat recombinant GluA2(Q)i expressed in Xenopus laevis oocytes by two-electrode voltage clamp assay. It is filed as functional, cell-based, Oocyte. In a few lines:
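Homomeric rat GluA2(Q) flip receptors expressed in Xenopus laevis oocytes and recorded by two-electrode voltage clamp. Agonist-evoked currents were normalised to the maximum response in each oocyte. EC50 was obtained by fitting the concentration-response data to a logistic equation giving Imax and the Hill coefficient.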
On the technique in general: In two-electrode clamp one electrode senses voltage and the other passes current.

In experiment [9] the target is T2, Glutamate receptor 4. Description: Agonist activity at rat recombinant GluA4i expressed in Xenopus laevis oocytes by two-electrode voltage clamp assay. Type of experiment: functional, cell-based, Oocyte. Summed up: (§3)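 Rat homomeric flip-isoform GluA subunits expressed in Xenopus laevis oocytes, measured by two-electrode voltage clamp. Highest concentration tested 3 mM. Responses normalized to the maximum response in each oocyte. Three to five experiments per receptor, each in duplicate. EC50 obtained by fitting I = Imax/(1 + (10^logEC50/10^log[A])^nH), giving Imax and Hill coefficient.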

The target in experiment [10] is T3, Glutamate receptor 1. Kind of experiment: Agonist activity at rat recombinant GluA1i expressed in Xenopus laevis oocytes by two-electrode voltage clamp assay. Type of experiment: functional, cell-based, Oocyte. In a few lines: as §3
The target in experiment [11] is T1, Glutamate receptor 3. Kind of experiment: Agonist activity at rat recombinant GluA3i expressed in Xenopus laevis oocytes by two-electrode voltage clamp assay. It is filed as functional, cell-based, Oocyte. Summed up: as §3
The target in experiment [12] is Glutamate receptor 2 (Homo sapiens, UniProt P42262). Description: Displacement of [3H]AMPA from GluA2-S1S2 receptor.
Chain of Glutamate receptor 2 (Homo sapiens, UniProt P42262) (P42262 whole entry): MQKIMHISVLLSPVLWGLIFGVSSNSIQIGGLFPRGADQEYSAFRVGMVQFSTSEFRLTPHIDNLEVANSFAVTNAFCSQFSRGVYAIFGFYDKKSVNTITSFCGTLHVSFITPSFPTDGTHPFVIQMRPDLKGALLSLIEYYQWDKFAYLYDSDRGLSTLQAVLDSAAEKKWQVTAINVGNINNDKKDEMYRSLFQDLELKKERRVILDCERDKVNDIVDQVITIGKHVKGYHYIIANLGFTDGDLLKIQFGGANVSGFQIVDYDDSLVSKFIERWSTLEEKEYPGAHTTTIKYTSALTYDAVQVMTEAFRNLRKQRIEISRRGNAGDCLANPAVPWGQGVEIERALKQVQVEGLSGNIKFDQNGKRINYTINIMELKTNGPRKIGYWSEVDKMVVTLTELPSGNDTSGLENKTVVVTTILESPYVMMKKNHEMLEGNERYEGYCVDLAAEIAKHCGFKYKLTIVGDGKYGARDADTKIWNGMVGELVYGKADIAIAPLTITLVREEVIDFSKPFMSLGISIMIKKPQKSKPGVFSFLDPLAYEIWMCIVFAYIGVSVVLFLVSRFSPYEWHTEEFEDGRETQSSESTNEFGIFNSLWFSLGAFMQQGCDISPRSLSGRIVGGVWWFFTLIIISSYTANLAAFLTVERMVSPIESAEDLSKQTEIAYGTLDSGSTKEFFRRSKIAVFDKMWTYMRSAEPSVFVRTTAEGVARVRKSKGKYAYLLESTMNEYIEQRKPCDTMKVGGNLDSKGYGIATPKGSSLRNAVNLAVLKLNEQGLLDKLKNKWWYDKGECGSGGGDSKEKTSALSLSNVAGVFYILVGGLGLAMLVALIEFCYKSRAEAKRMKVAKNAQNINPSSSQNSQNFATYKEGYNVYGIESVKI
Experiment [13] concerns the target Glutamate receptor ionotropic, kainate 3 (Rattus norvegicus, UniProt P42264). Description: Displacement of [3H[SYM2081 from rat recombinant GluK3a expressed in […] cells. It is filed as cell-based. In a few lines: as §2
Experiment [14] deals with T4, Glutamate receptor 2. Description: Displacement of [3H[AMPA from rat recombinant GluA2(R)o expressed in […] cells. It is filed as cell-based.

T3 sequence (P19490 whole entry): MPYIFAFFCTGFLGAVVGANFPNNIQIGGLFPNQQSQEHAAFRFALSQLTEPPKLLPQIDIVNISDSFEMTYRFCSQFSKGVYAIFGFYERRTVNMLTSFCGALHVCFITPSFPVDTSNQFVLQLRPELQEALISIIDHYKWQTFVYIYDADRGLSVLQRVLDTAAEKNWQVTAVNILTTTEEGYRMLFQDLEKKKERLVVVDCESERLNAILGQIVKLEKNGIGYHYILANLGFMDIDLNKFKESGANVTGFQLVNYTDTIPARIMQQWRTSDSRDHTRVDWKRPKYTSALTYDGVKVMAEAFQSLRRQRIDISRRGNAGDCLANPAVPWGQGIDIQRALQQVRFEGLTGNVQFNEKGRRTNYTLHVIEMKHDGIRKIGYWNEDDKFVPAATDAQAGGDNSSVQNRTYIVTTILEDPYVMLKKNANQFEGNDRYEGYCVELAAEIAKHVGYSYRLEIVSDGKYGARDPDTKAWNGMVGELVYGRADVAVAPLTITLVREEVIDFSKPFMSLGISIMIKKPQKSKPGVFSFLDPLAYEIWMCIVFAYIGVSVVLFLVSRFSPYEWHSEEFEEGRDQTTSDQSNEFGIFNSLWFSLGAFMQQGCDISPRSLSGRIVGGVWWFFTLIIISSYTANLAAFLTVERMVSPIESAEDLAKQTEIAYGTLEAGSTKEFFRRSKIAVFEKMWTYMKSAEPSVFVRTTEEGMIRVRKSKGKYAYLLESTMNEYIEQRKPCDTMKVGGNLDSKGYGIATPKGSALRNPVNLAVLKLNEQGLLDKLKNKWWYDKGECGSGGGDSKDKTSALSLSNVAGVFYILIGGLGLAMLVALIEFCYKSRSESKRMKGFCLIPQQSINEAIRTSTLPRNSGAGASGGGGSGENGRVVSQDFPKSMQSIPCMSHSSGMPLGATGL
T4 sequence (P19491 whole entry): as the sequence (P42262 whole entry) above, with M191T, T291A, R764G, A852P counted along it
T2 sequence (P19493 whole entry): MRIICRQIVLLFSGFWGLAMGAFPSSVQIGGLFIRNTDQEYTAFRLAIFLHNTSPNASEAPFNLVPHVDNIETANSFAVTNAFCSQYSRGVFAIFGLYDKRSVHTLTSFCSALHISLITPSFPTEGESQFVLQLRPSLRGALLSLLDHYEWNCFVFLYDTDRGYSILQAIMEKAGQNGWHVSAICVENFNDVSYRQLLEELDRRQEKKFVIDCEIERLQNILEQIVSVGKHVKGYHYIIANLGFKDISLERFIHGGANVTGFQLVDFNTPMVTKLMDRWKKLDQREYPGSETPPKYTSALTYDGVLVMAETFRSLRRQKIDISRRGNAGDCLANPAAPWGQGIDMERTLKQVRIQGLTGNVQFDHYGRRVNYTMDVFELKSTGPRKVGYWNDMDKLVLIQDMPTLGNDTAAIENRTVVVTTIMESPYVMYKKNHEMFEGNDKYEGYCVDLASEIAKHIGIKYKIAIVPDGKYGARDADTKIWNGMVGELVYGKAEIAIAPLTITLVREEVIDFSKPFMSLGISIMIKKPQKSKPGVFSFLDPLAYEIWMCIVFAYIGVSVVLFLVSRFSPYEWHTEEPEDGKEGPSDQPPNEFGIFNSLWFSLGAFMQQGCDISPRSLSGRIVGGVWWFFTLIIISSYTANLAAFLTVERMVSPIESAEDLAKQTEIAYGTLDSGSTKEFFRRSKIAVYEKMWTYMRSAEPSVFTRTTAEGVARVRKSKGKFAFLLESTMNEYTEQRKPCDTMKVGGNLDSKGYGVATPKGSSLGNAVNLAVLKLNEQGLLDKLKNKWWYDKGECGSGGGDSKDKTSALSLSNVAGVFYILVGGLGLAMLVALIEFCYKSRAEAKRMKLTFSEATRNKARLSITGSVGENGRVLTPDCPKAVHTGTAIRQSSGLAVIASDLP
Chain of Glutamate receptor ionotropic, kainate 3 (P42264 whole entry): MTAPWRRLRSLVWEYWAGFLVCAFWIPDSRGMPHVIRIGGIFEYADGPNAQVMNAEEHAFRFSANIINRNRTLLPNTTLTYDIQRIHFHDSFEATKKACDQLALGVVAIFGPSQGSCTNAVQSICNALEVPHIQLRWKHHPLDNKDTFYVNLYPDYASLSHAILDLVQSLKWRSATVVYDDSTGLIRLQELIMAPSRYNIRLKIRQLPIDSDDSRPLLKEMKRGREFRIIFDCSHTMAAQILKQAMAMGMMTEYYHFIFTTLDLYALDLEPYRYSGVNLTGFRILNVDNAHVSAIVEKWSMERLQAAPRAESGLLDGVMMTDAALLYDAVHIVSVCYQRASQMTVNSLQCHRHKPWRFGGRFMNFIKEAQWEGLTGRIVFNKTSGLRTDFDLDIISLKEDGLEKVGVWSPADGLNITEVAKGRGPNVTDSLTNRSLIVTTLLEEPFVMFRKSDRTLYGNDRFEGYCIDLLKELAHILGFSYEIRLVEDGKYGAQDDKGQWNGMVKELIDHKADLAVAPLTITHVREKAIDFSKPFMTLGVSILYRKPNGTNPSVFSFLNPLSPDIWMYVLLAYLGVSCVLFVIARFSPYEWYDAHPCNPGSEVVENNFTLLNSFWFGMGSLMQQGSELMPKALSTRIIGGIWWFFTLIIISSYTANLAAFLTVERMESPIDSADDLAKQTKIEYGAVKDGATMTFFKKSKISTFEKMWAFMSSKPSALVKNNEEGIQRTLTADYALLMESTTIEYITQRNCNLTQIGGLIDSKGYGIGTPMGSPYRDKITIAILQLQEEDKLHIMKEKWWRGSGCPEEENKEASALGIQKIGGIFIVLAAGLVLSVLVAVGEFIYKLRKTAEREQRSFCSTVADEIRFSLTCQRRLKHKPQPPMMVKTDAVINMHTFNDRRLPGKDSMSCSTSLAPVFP

`O=C(O)[C@H]1Cc2c(O)noc2CN1`: the inhibition constant (Ki) was 0.84 µM on Glutamate receptor 3 [1]; above 100 µM on Glutamate NMDA receptor; 0.64 µM on Glutamate receptor 4 [2]; 360 nM at Glutamate receptor 1 [4]; 10.1 µM in experiment [5]; above 100 µM in experiment [7]. Also, the half-inhibitory concentration (IC50) was above 100 µM in experiment [3] and 470 nM in experiment [6]. In addition, the EC50 on Glutamate receptor 2 [8] worked out at 22.3 µM.

For `O=C(O)C1NCCc2c1o[nH]c2=O` (racemic), the inhibition constant (Ki) on Glutamate receptor 3 [1] was 4.52 µM; on Glutamate NMDA receptor, above 100 µM; on Glutamate receptor 4 [2], 13.5 µM; on Glutamate receptor 1 [4], 180 nM; in experiment [5], 4.48 µM; at Glutamate receptor 2 [12], 108 nM. For the same compound, the figures for the Ki in experiment [13] and in experiment [7] were 29.8 µM and above 100 µM, respectively. For the same compound, the EC50 at Glutamate receptor 4 [9] was above 1 mM; at Glutamate receptor 1 [10], 82.8 µM; on Glutamate receptor 3 [11], 637 µM; on Glutamate receptor 2 [8], 34.6 µM. The IC50 in [3] was above 100 µM; in experiment [6], 370 nM.

`O=C(O)C1Cc2c(O)noc2CN1` (racemic): the results for the Ki (at Glutamate receptor 2 [12]; in [13]) were 494 nM and 54 µM, respectively.

Regarding `NC(Cc1onc(O)c1Cl)C(=O)O` (racemic), the Ki was found to be 27.5 µM at Glutamate receptor 3 [1]; 18 µM on Glutamate NMDA receptor; 370 nM on Glutamate receptor 2 [14]; 11.9 µM on Glutamate receptor 4 [2]; 130 nM at Glutamate receptor 1 [4]; 6.8 µM in experiment [5]. The results for the Ki in experiment [13] and in experiment [7] were 90.5 µM and above 100 µM, respectively. Besides, the concentration for half-maximal inhibition (IC50) was above 100 µM in [3] and 220 nM in experiment [6]. Moreover, the concentration for a half-maximal effect (EC50) at Glutamate receptor 1 [10] stood at 4.7 µM.

With `Cc1onc(O)c1C[C@H](N)C(=O)O` [(S)-AMPA], the results for the inhibition constant (Ki) in experiment [13] and in [7] were 42.7 µM and above 1000 µM, respectively.

Consider `N[C@H](C(=O)O)c1cc(O)no1` [IBOTENIC ACID], for which the inhibitory constant (Ki) at Glutamate receptor 3 [1] was above 100 µM; at Glutamate receptor 2 [14], above 100000 nM; on Glutamate receptor 4 [2], above 100 µM; on Glutamate receptor 1 [4] it was above 100000 nM; in experiment [5] it was 2.43 µM; in experiment [13] it was 1.74 µM. In addition, the Ki in experiment [7] stood at 3.23 µM. Moreover, the IC50 is 22 µM in [3] and above 100000 nM in [6].

The Ki is a dissociation constant, usually derived from enzyme kinetics or from competition with a known ligand. What is called IC50 is the midpoint of a concentration-inhibition curve. High values mean weaker potency in that assay, low ones greater potency in that assay. Broadly, the EC50 is the concentration needed to bring the measured effect to its halfway point.
